Data from ChEMBL document CHEMBL1949497, “Synthesis and antihormonal properties of novel 11β-benzoxazole-substituted steroids” (Bioorg Med Chem Lett, 2012).

Tests used:
T47D = experiment: Selectivity ratio of IC50 for progesterone receptor in human T47D cells to IC50 for glucocorticoid receptor in human A549 cells; format: cell-based
Method in brief: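 Ratio calculated by dividing the IC50 from the T47D alkaline phosphatase assay by the IC50 from the A549 cell-based functional assay, with both measured in this work. It serves as an index of how well PR and GR antagonism are separated. Mifepristone was run alongside as the reference compound.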

Progesterone receptor = target: T1, Progesterone receptor (Homo sapiens, UniProt P06401); experiment: Antagonist activity at progesterone receptor in human T47D cells assessed as inhibition of progesterone-induced alkaline phosphatase activity after 24 hrs by luminescence based assay; format: functional, cell-based
T1 sequence (P06401 whole entry): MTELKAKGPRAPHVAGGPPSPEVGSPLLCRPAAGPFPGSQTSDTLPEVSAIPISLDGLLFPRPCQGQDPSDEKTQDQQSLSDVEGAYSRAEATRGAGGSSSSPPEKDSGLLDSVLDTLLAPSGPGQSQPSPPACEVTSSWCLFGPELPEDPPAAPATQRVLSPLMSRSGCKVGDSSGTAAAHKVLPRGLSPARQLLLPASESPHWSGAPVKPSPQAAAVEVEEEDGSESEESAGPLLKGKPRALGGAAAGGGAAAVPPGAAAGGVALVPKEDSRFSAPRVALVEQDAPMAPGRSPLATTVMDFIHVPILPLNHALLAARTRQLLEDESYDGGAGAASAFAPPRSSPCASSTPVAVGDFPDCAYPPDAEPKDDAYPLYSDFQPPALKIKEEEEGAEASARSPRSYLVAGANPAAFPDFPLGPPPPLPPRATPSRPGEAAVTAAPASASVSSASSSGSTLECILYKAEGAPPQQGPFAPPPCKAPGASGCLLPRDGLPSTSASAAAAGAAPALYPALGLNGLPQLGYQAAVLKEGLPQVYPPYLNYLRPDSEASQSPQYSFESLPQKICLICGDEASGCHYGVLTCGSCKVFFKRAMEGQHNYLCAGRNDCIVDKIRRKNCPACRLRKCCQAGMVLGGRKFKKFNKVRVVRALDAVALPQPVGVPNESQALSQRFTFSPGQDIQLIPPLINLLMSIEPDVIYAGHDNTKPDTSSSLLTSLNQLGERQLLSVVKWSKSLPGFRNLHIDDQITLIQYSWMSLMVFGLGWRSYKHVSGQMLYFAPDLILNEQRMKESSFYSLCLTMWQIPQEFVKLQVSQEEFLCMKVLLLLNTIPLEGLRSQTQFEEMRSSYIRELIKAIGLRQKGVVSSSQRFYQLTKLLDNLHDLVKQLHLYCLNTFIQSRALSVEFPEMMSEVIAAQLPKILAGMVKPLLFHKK

Glucocorticoid receptor = target: T2, Glucocorticoid receptor (Homo sapiens, UniProt P04150); experiment: Antagonist activity at glucocorticoid receptor in human A549 cells assessed as inhibition of dexamethasone-induced transcription at GRE after 24 hrs by luciferase reporter gene assay; format: functional, cell-based
T2 sequence (P04150 whole entry): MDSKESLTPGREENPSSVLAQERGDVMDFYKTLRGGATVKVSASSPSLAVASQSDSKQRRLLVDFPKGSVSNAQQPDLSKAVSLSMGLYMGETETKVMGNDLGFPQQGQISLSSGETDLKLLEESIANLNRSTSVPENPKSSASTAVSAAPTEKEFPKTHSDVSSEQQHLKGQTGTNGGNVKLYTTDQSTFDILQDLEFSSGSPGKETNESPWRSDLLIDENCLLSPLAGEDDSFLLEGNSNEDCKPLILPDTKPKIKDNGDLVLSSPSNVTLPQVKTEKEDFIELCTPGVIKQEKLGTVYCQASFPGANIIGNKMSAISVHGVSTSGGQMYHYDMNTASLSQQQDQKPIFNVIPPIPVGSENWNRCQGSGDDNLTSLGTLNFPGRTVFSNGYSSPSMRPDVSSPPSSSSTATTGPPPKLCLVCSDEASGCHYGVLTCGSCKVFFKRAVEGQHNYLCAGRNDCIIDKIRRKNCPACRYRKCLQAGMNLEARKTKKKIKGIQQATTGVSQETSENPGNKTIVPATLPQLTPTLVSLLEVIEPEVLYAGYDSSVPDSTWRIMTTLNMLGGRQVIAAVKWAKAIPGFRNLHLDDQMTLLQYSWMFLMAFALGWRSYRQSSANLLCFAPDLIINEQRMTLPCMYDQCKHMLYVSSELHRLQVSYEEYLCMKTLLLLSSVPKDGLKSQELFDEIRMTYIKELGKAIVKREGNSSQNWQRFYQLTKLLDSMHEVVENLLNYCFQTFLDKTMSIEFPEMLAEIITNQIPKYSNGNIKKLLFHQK

IC50 (Progesterone receptor) [nM]	IC50 (Glucocorticoid receptor) [nM]	Compound	Ratio IC50 (T47D)
46	142	CC#C[C@]1(NC=O)CC[C@H]2[C@@H]3CCC4=CC(=O)CCC4=C3[C@@H](c3ccc4oc(C(F)(F)F)nc4c3)C[C@@]21C	0.3
85	61	CC#C[C@]1(O)CC[C@H]2[C@@H]3CCC4=CC(=O)CCC4=C3[C@@H](c3ccc4oc(C(F)(F)F)nc4c3)C[C@@]21C	1.4
101	45	CC#C[C@]1(O)CC[C@H]2[C@@H]3CCC4=CC(=O)CCC4=C3[C@@H](c3ccc4ocnc4c3)C[C@@]21C	2.2
41	60	CC#C[C@]1(NC=O)CC[C@H]2[C@@H]3CCC4=CC(=O)CCC4=C3[C@@H](c3ccc4ocnc4c3)C[C@@]21C	0.7
–	–	CC#C[C@]1(O)CC[C@H]2[C@@H]3CCC4=CC(=O)CCC4=C3[C@@H](c3ccc(N(C)C)cc3)C[C@@]21C	0.9
65	13	CC#C[C@]1(O)CC[C@H]2[C@@H]3CCC4=CC(=O)CCC4=C3[C@@H](c3ccc4oc(CC)nc4c3)C[C@@]21C	5
35	23	CC#C[C@]1(O)CC[C@H]2[C@@H]3CCC4=CC(=O)CCC4=C3[C@@H](c3ccc4oc(C)nc4c3)C[C@@]21C	1.5
